From PubChem BioAssay
CSN deneddyl inh = inhibitors of human CSN-mediated cullin deneddylation; Purified CSN, SCF-Nedd8-OG deneddylation, fluorescence polarization; inhibition, % at 12.5 µM; 360,000 compounds, 0.38% hits; AID 651999;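 active = pattern-corrected inhibition above about 35%, with an unprinted fluorescence ratio check between 0.5 and 1.5, limit read from the data, passing the limit was not always enough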
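Assay system: purified human Csn5 enzyme expressed in HEK293T cells; Input: 0.24 nM Csn5 enzyme, final concentration; Reagent: 10 nM SCFSkp2-Nedd8OG; Compound dosing: 12.5 µM single point; Times: reaction 90 min, room temperature; Technique: fluorescence polarization readout.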
HNF4A DNA FP = change in binding of human HNF4 alpha to DNA. HNF4a-FITC DNA binding, fluorescence polarization, 1 h. AID 1224865. activity change, % at 10 µM. P41235. 360,000 compounds, 0.3% hits; in the data active = activity change above about 30%, passing the limit was not always enough
TPT1 inh = blocks Candida albicans tRNA 2'-phosphotransferase. AID 1962. 300,000 compounds, 0.81% hits. inhibition, % at 5 µM. recombinant caTPT1, FP RNA substrate dephosphorylation;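 active = inhibition above the mean of all tested compounds plus 3 SD, set per screening campaign, cut at about 24% in these data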
PKA-R1A activ = activates the PKA-R1A holoenzyme complex | P00514+P68181 | PKA-R1A dissociation, Cy5-IP20 fluorescence polarization; scaled: DMSO 0%, 113 µM cGMP 100% | activation, % at 11.4 µM | 340,000 compounds, 0.083% hits;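 active = percent activation above the mean of all tested compounds plus 3 SD, cut at about 19% in these data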;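 note: higher means more PKAc released from R1A so a rise in polarization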
PKA-R2B activ = activators of human PKA-R2B complex; P22694+P31323; PKA-R2B holoenzyme dissociation, Cy5-IP20 fluorescence polarization; R2B truncated from residue 108, S112A mutant; 0% DMSO only, 100% 113 µM cGMP; activation, % at 11.4 µM; 340,000 compounds, 0.079% hits; AID 504700;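 active = activation above a cutoff set at the mean over all compounds plus 3 SD, cut at about 18% in these data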;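 note: higher means more holoenzyme dissociation and a rise in polarization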
Target sequence (P31323 whole entry, looked up, other chains not shown, the tested form may be a part): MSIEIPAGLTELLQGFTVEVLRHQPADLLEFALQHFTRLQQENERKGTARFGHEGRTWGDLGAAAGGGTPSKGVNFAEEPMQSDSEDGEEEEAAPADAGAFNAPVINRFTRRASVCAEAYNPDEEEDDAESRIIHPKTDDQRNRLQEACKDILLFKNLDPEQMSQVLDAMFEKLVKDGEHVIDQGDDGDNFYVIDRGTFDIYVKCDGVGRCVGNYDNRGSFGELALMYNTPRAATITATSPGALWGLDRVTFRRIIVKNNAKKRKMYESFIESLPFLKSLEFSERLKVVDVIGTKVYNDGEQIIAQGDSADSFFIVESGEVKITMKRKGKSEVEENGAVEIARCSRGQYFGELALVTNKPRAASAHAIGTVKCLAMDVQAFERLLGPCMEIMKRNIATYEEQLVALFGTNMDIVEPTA
Rpn11 block = inhibitors of human proteasome Rpn11 | calls only at 20 µM | human 26S proteasome, Ub4-pepOG fluorescence polarization; 20S core pre-blocked with epoxomicin | AID 588493 | 360,000 compounds, 0.59% hits;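 active = inhibition at 20 µM, scaled to each plate's controls, above about 33%, limit read from the data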
caTPT1 confirm = TPT1 (C. albicans) inhibition, confirmation | shares compounds with TPT1 inh | recombinant caTPT1, fluorescence polarization, RNase T1 coupled | inhibition, % at 5 µM | 2,400 compounds, 74% hits | AID 2149;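 active = inhibition above the primary screen limit, the mean inhibition of all tested compounds plus 3 SD, cut at about 25% in these data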
RNase T1 inh = RNase T1 inhibition in TPT1 counter-screen; shares compounds with TPT1 inh; RNase T1 cleavage, fluorescence polarization, 1536-well; inhibition, % at 5 µM; 2,400 compounds, 83% hits;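 active = inhibition above the solvent-only control well mean plus 3 SD, limit set per screening run, cut at about 23% in these data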;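 note: inhibitors block cleavage so intact labeled substrate keeps polarization high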
Target sequence (P00651 whole entry, looked up): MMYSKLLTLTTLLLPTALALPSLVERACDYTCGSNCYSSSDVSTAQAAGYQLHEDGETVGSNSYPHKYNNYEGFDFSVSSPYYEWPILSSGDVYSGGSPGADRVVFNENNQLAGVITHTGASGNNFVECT
Each line names hits and unclear results; the compound was inactive in the other large screens (follow-up assays come after a bar, where shown). The list is not random: actives were taken first. Their share in the collection is about 1.6%.

O=C1c2ccccc2S(=O)(=O)c2cc(C(=O)N3CCN(c4ccccc4)CC3)ccc21	none
O=C(O)Cc1sc(NC2CCCCC2)nc1-c1ccc(Cl)cc1	CSN deneddyl inh 65, TPT1 inh 137 (not shown: Rpn11 block) | caTPT1 confirm inactive | RNase T1 inh 32
Cc1ccc(-c2nnc(NC(=O)CCS(=O)(=O)c3ccc(F)cc3)o2)c(C)c1	none
CCC1CN(C(=O)N2CCC(C(=O)NCc3ccco3)CC2)c2ccccc2O1 (stereo unspecified)	none
Nc1sc2c(c1C(=O)NC1CC1)CCCC2	none (no result: TPT1 inh)
COc1ccc(C=NNc2ccc([N+](=O)[O-])cc2S(=O)(=O)Nc2ccccc2C(=O)O)cc1OC	none (no result: TPT1 inh)
C=CCn1c(SCC(=O)N(CC)C2CCS(=O)(=O)C2)nc2ccccc2c1=O (stereo unspecified)	TPT1 inh 52 | caTPT1 confirm inactive | RNase T1 inh inactive
C[N+](C)=C1SCC(C)(/C=N/O)S1 (stereo unspecified)	none
CCN(CC)CCNc1nc(-c2cccs2)c(CC(=O)O)s1	TPT1 inh 29 | caTPT1 confirm inactive | RNase T1 inh inactive
CCOC(=O)c1c(-c2ccc(OC)cc2)csc1/N=C/C1C(=O)CCCC1=O	TPT1 inh 172 | caTPT1 confirm 25 | RNase T1 inh 36
NS(=O)(=O)c1ccc(CNC(=O)Cn2nc(C(F)F)cc2C(F)F)cc1	none (no result: TPT1 inh)
Cc1ccc(NS(=O)(=O)c2cc([N+](=O)[O-])ccc2NNC(=S)Nc2cccc(Cl)c2)c(C)c1	TPT1 inh 36.0, Rpn11 block active | caTPT1 confirm 36.6 | RNase T1 inh 45.7
CN(CC1CCCN(CCc2ccc(Cl)cc2)C1)C(=O)c1ccc2nc[nH]c2c1 (stereo unspecified)	none
O=C(C1=NN(c2ccccc2)C2C(=O)N(c3cccc(Cl)c3)C(=O)C12)c1ccccc1 (stereo unspecified)	TPT1 inh 33 | caTPT1 confirm 37 | RNase T1 inh 51
CCOC(=O)c1cc(-c2ccccc2C)nn1Cc1cc(C)no1	none
Cc1nc(Nc2ccc(Cl)c(Cl)c2)sc1C(/C=C/c1ccc2c(c1)OCO2)=NNc1ccc([N+](=O)[O-])cc1[N+](=O)[O-]	none (no result: TPT1 inh)
CC(NS(=O)(=O)c1ccc(F)cc1)C(c1cccs1)N1CCOCC1 (stereo unspecified)	none
COc1ccc(OCCC(=O)OCC(=O)c2ccc[nH]2)cc1	none
COc1ccc(/C=C2/SC(c3ccc(C)cc3)=NC2=O)cc1OC	TPT1 inh 112 (not shown: Rpn11 block) | caTPT1 confirm 80 | RNase T1 inh 85
Cc1ccc(OCC(=O)N2CCN(c3ccc([N+](=O)[O-])c(N4CCOCC4)c3)CC2)cc1	TPT1 inh 31 | caTPT1 confirm inactive | RNase T1 inh inactive
CSCCC(NC(=O)c1ccco1)C(=O)OCc1cc([N+](=O)[O-])cc2c1OCOC2 (stereo unspecified)	none
CN1CCc2c(sc3nc(SCC(=O)N4CCCCC4)n(-c4ccccc4)c(=O)c23)C1	none
COc1ccc(C(=O)Nc2c3c(nn2-c2ccc([N+](=O)[O-])cc2)CS(=O)(=O)C3)cc1	none
Oc1c(/C=C/C=C/C=Nc2ccccc2)sc(=S)n1Cc1ccccc1	HNF4A DNA FP 43, TPT1 inh 43 (not shown: PKA-R1A activ, PKA-R2B activ, Rpn11 block) | caTPT1 confirm 28 | RNase T1 inh 39
CNC(=O)NC(=O)C(C)OC(=O)c1c2c(nc3ccccc13)/C(=C/c1cccs1)CC2 (stereo unspecified)	TPT1 inh 27.4 (not shown: Rpn11 block) | caTPT1 confirm 30.2 | RNase T1 inh 42.4
COc1cc(/C=C2/C(=O)NN(c3ccc(F)cc3)C2=O)cc(Cl)c1O	TPT1 inh 40 | caTPT1 confirm 80 | RNase T1 inh 99
CN1CCc2c(sc3nc(SCC(N)=O)n(-c4ccccc4)c(=O)c23)C1	TPT1 inh 44.8 | caTPT1 confirm 103.8 | RNase T1 inh 109.4
COC(=O)C1(C)NC(c2ccc(Cl)cc2)C2C(=O)N(c3ccccc3)C(=O)C21 (stereo unspecified)	TPT1 inh 82 | caTPT1 confirm inactive | RNase T1 inh inactive
COc1ccc(N/C(=C2\CCCC2=O)C2CCCCC2)cc1	none
N#C/C(=C/c1ccc(N2CCCCC2)o1)c1cccc(F)c1	TPT1 inh 134.3 (not shown: Rpn11 block) | caTPT1 confirm 177.7 | RNase T1 inh 165.6
O=C(CSc1ccc(Cl)cc1)NNC(=O)c1ccncc1	none (no result: TPT1 inh)
CC(=O)C1=NOC2C(=O)N(c3ccc(Cl)cc3)C(=O)C12 (stereo unspecified)	none
CCOCCCNc1nc2c(C)cccn2c(=O)c1/C=C1\SC(=S)N(C(C)CC)C1=O (stereo unspecified)	TPT1 inh 135 (not shown: Rpn11 block) | caTPT1 confirm 157 | RNase T1 inh 145
Cc1cc(C)cc(C(=O)NC(CC(N)=O)c2ccc(NC3CCCCCCCCCCC3)c([N+](=O)[O-])c2)c1 (stereo unspecified)	TPT1 inh 48 | caTPT1 confirm inactive | RNase T1 inh inactive
CCOc1ccccc1NC(=S)Nn1cnnc1	none
COC(=O)c1cccc(C23CC4(C2)[C@H](CN(Cc2ccc(C(F)(F)F)cc2)[C@@H]4c2ccccc2)C3c2ccc(C(F)(F)F)cc2)c1 (stereo partly specified)	none (no result: CSN deneddyl inh, HNF4A DNA FP, PKA-R1A activ, PKA-R2B activ, Rpn11 block)
COc1ccc(Nc2ccc(S(=O)(=O)N3CCCCC3)cc2[N+](=O)[O-])cc1	TPT1 inh 67 | caTPT1 confirm inactive | RNase T1 inh inactive
Cc1cccc(NC(=O)CCc2nc3sc4c(c3c(=O)[nH]2)CCCC4)c1	none
Cc1oc2ccc(OCc3ccccc3F)cc2c1C(=O)O	none
Cc1ccc(C2C3=C(CCCC3=O)OC3=C2C(=O)CCC3)cc1	TPT1 inh 54 | caTPT1 confirm inactive | RNase T1 inh inactive
COc1ccc(-n2c(NC(=O)c3ccco3)c(C#N)c3nc4ccccc4nc32)cc1	CSN deneddyl inh 38, TPT1 inh 36 | caTPT1 confirm 45 | RNase T1 inh 55
COc1ccccc1NC(=O)C/C(N)=N/OCC(=O)Nc1cccc(Cl)c1	none (no result: TPT1 inh)
O=C1N=C(N2CCOCC2)S/C1=C/c1ccc(-c2ccccc2Cl)o1	none
Oc1ccc2ccccc2c1C=Nc1ccc(N2CCOCC2)cc1	TPT1 inh 76 (no result: CSN deneddyl inh, HNF4A DNA FP, PKA-R1A activ, PKA-R2B activ, Rpn11 block) | caTPT1 confirm 67 | RNase T1 inh 86
